According to PubChem BioAssay AID588732 (Vanderbilt Specialized Chemistry Center, 2011):
The source made the active and inactive calls.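 How the source made its calls: active means compound shifting glutamate potency twofold either way, or pushing peak response under 75% or over a set limit; inactive means the rest.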

Target: Metabotropic glutamate receptor 8 (Rattus norvegicus) (UniProt P70579)
Test: rat mGlu8 allosteric modulation, glutamate curve shift, profiling panel, selectivity assay for mGlu5 PAM project, thallium flux, HEK/GIRK cells (AID 588732)
Conditions: glutamate CRC shift, at 10 µM; for Emax: measured here: glutamate max response with compound
Outline: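 Test system – rat mGlu8 receptor expressed in HEK/GIRK cells · Reagent – glutamate agonist concentration-response curve · Technique – FluoZin2 thallium-flux slope · Evaluation – glutamate EC50 fold shift and %Emax, four-parameter logistic fit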

Sequence of Metabotropic glutamate receptor 8 (Rattus norvegicus) (P70579 whole entry, looked up): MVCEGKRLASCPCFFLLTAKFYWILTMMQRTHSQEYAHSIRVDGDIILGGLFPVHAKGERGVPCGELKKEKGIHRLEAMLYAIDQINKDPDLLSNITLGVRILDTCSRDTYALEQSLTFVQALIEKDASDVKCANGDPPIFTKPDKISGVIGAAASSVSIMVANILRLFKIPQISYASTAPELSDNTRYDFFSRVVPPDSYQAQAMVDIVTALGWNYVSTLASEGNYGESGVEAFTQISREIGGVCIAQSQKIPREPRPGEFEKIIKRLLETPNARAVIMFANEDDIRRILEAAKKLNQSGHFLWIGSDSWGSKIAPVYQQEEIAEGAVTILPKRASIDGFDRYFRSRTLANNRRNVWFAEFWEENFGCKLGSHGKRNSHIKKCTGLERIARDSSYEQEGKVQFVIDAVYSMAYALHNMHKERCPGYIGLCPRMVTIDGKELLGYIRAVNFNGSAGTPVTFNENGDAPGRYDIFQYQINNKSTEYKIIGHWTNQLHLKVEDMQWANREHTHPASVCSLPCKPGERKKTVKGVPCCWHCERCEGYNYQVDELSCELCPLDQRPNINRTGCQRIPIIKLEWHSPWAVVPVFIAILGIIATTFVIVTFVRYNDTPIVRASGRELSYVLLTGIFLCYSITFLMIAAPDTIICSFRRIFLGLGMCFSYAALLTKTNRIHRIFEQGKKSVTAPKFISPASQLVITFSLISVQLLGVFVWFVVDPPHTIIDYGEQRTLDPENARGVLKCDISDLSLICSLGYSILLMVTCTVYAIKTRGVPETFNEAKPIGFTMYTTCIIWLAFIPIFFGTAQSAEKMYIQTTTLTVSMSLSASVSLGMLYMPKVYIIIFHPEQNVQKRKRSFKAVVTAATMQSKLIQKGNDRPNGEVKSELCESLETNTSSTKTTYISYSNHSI

fold shift | Emax | Structure (SMILES)
1.1 (inactive) | 92% | CC1(NC(=O)c2ccc(C#Cc3cccc(F)c3)cn2)COC1
1.36 (inactive) | 89% | C[C@@H](NC(=O)c1ccc(C#Cc2cccc(F)c2)cn1)C(C)(C)O
